Source: ChEMBL document CHEMBL4371029, “Design, synthesis and evaluation of N2,N4-diaminoquinazoline based inhibitors of phosphodiesterase type 5” (Bioorg Med Chem Lett, 2019)
Values after ≈ are worked out from the molar mass of the structure shown.

What was measured:
[1] = molecular target: cGMP-specific 3',5'-cyclic phosphodiesterase (Rattus norvegicus, UniProt O54735); experiment: Inhibition of rat lung PDE5 using [3H]cGMP as substrate measured after 10 mins by scintillation counting method
A549 = experiment: Cytotoxicity against human A549 cells after 72 hrs by MTT assay; assay type: cell-based; settings: A549, 72 h
Summary of the method: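 A549 adenocarcinomic human alveolar basal epithelial cells (ATCC CCL-185). Viability read by MTT; result expressed as IC50.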

[2] = Selectivity index, ratio of IC50 for human A549 cells to IC50 for rat lung PDE5
[3] = Inhibition of histone activated chicken PDE6 using [3H]cGMP as substrate measured after 10 mins by scintillation counting method; design: species or system Gallus gallus
Summary of the method: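 Radioactive enzyme assay adapted from Sonnenburg et al. IC50 is the concentration giving 50% enzyme inhibition. Percent inhibition at the highest concentration tested is also recorded.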

[4] = Equilibrium solubility of the compound in pH 7.4 phosphate buffer saline at 1 mg sonicated for 1 hr followed by 6 hrs incubation by shake flask method; assay type: physicochemical; settings: phosphate buffered saline
[5] = Selectivity index, ratio of IC50 for histone activated chicken PDE6 to IC50 for rat lung PDE5
Artery = experiment: Vasorelaxant activity in Wistar rat endothelium intact pulmonary artery rings assessed as inhibition of phenylephrine-induced contraction; assay type: functional, tissue-based

| IC50 [1] [nM] | IC50 [3] [nM] | solubility thermodynamic at 6 h [4] [µM] | Ratio IC50 [5] | EC50 (Artery) [nM] | SMILES | IC50 (A549) [nM] | Ratio IC50 [2] |
| --- | --- | --- | --- | --- | --- | --- | --- |
| 443 |  |  |  |  | COc1cccc(CNc2nc(Nc3cccc(S(N)(=O)=O)c3)nc3cc(OC)c(OC)cc23)c1 |  |  |
| 284 |  |  |  |  | COc1cc2nc(Nc3cccc(S(N)(=O)=O)c3)nc(NCc3ccco3)c2cc1OC |  |  |
| 1380 | 890 | 410 (≈ 134 µg/mL) | 0.65 |  | c1ccc(CNc2nc(Nc3ccccc3)nc3ccccc23)cc1 | 12300 | 9 |
| 224 |  |  |  |  | NS(=O)(=O)c1ccc(Nc2nc(NCc3cccs3)c3ccccc3n2)cc1 |  |  |
| 1260 |  |  |  |  | CN(C)S(=O)(=O)c1ccc(Nc2nc(NCc3ccccc3)c3ccccc3n2)cc1 |  |  |
| 89 | 360 | 340 (≈ 140 µg/mL) | 4.04 | 2280 | NS(=O)(=O)c1cccc(Nc2nc(NCc3cccs3)c3ccccc3n2)c1 | 15000 | 169 |
| > 10000 | 33500 |  |  |  | Clc1cnc(Nc2ccccc2)nc1NCc1ccccc1 |  |  |
| 177 |  |  |  |  | NC(=O)c1ccc(Nc2nc(NCc3cccs3)c3ccccc3n2)cc1 |  |  |
| 525 | 450 | 600 (≈ 247 µg/mL) | 0.86 |  | c1ccc(CNc2nc(Nc3ccc(N4CCOCC4)cc3)nc3ccccc23)cc1 | 12100 | 23 |
| 290 |  |  |  |  | NC(=O)c1cccc(Nc2nc(NCc3cccs3)c3ccccc3n2)c1 |  |  |
| 946 |  |  |  |  | NS(=O)(=O)c1ccc(Nc2nc(NCc3ccccc3)c3ccccc3n2)cc1 |  |  |
| 775 |  |  |  |  | O=C(Nc1ccccc1)Nc1ccc(Nc2nc(NCc3cccs3)c3ccccc3n2)cc1 |  |  |
| 218 |  |  |  |  | COc1cc2nc(Nc3cccc(S(N)(=O)=O)c3)nc(NCc3ccccc3)c2cc1OC |  |  |
| 555 |  |  |  |  | COc1cc2nc(Nc3cccc(S(N)(=O)=O)c3)nc(NCc3cccs3)c2cc1OC |  |  |
|  | 13 |  |  | 140 | CCCc1nn(C)c2c(=O)[nH]c(-c3cc(S(=O)(=O)N4CCN(C)CC4)ccc3OCC)nc12 |  |  |
| 350 |  |  |  |  | COc1cccc(CNc2nc(Nc3cccc(S(N)(=O)=O)c3)nc3ccccc23)c1 |  |  |
| 116 | 190 | 380 (≈ 150 µg/mL) | 1.64 |  | NS(=O)(=O)c1cccc(Nc2nc(NCc3ccco3)c3ccccc3n2)c1 | 26900 | 232 |
| 1440 |  |  |  |  | c1ccc(Nc2nc(NCc3cccs3)c3ccccc3n2)cc1 |  |  |
| 3710 |  |  |  |  | Cc1cc(Nc2nc(Nc3cccc(S(N)(=O)=O)c3)nc3ccccc23)n[nH]1 |  |  |
| 514 | 610 | 480 (≈ 200 µg/mL) | 1.19 |  | c1csc(CNc2nc(Nc3ccc(N4CCOCC4)cc3)nc3ccccc23)c1 | 11400 | 22 |
| 72 | 332 | 1370 (≈ 556 µg/mL) | 4.61 | 1630 | NS(=O)(=O)c1cccc(Nc2nc(NCc3ccccc3)c3ccccc3n2)c1 | 11200 | 155 |
